Data on seven molecules can be found in ChEMBL document CHEMBL1132098, “2,7-diazabicyclo[3.3.0]octanes as novel h5-HT receptor agonists” (Bioorg Med Chem Lett, 1999).

SMILES strings stand for the structures.

The target in series [1] is T1, 5-hydroxytryptamine receptor 1D (Homo sapiens, UniProt P28221). Kind of series: Ability to displace [3H]- -5-HT binding to cloned 5-hydroxytryptamine 1D receptor stably expressed in chinese hamster cells (CHO cells). The series is classed as cell-based. A digest of the protocol:
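Human 5-HT1D receptor cloned and stably expressed in CHO cells. Displacement of [3H]-5-HT binding, with radioligand at roughly its KD for the receptor. At least three independent experiments, each run in duplicate. IC50 reported as geometric mean with limits derived from the SEM.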

For series [2], the target named is Serotonin 1 receptors; 5-HT1B & 5-HT1D (Homo sapiens) (UniProt P28222+P28221). The series can be described thus: Selectivity ratio for h-5-HT 1B receptor to that of h5-HT 1D receptors. It is filed as protein assay. A digest of the protocol:
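Displacement of [3H]-5-HT binding at cloned human 5-HT1B and 5-HT1D receptors, with radioligand at roughly its KD for each receptor. Ratio obtained by dividing the mean IC50 values for the two receptors.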

In series [3] the test system is Rattus norvegicus. Kind of series: Drug concentration was measured in plasma samples originating from the hepatic portal vein (hpv) at 2 hr post administration. The series is classed as functional, organism-based. A digest of the protocol: (§1)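 Rats dosed orally at 3 mg/kg (5 mL/kg, aqueous formulation). Plasma taken from the hepatic portal vein and by cardiac puncture (systemic) at 0.5 and 2 h after dosing. Drug concentration reported in ng/mL.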

The test system of series [4] is Rattus norvegicus. The series can be described thus: Drug concentration was measured in plasma samples originating from the hepatic portal vein (hpv) at 0.5 hr post administration. The series is classed as functional, organism-based. A digest of the protocol:
as §1

Series [5] can be described thus: Acid dissociation constant was determined. It is filed as ADME.
In series [6] the test system is Rattus norvegicus. The series can be described thus: Drug concentration was measured in plasma samples originating from the cardiac puncture (systemic) at 0.5 hr post administration. The series is classed as functional, organism-based. A digest of the protocol:
as §1

Series [7] relates to Rattus norvegicus. The series can be described thus: Drug concentration was measured in plasma samples originating from the cardiac puncture (systemic) at 2 h post administration. The series is classed as functional, organism-based. A digest of the protocol: as §1
The target of series [8] is T1, 5-hydroxytryptamine receptor 1D. The series can be described thus: Maximum stimulation of [35S]GTP-gamma-S, binding expressed relative to the maximal effect produced by the 5-HT. It is filed as functional. A digest of the protocol: (§2)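 Agonist-induced [35S]GTPγS binding measured in CHO cells stably transfected with the human 5-HT1D receptor. Maximal effect expressed as % of the 5-HT maximum.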

Series [9] has the same target. The series can be described thus: Measurement of agonist induced [35S]GTP-gamma-S, binding in CHO cells stably transfected with 5-hydroxytryptamine 1D receptor. The series is classed as functional, cell-based. A digest of the protocol:
as §2
On the technique in general: GTPγS is a poorly hydrolysed GTP analogue; its binding reports G protein activation.

T1 sequence (P28221 whole entry): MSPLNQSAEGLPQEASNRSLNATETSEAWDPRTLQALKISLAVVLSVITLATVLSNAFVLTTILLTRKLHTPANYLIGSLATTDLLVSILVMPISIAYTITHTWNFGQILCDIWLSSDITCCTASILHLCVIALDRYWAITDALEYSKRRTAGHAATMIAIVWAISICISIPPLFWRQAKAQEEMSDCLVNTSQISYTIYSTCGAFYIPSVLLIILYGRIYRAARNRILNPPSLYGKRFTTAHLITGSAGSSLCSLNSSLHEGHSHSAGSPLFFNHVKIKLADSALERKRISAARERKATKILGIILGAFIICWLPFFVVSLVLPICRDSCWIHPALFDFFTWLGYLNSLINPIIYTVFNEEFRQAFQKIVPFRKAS

Broadly, the IC50 is the point on the concentration scale where inhibition reaches its midpoint. As to `CN1C[C@@H](CN(C#N)Cc2ccccc2)C[C@@H]1Cc1c[nH]c2ccc(-n3ccnc3)cc12`, the IC50 in series [1] was 3.3 nM. The Selectivity in series [2] is 6.7.
One may read the pKa as the pH at which an ionisable group is half protonated. Low values mean a group that gives up its proton readily, high ones a group that holds its proton tightly. Turning to `CN(Cc1ccccc1)C[C@H]1C[C@H](Cc2c[nH]c3ccc(-n4ccnc4)cc23)N(C)C1`, the Absorption in the series with Rattus norvegicus [3] is 30 ng/mL; in the series with Rattus norvegicus [4], 21 ng/mL; in the series on Rattus norvegicus [6], < 4 ng/mL; in the series with Rattus norvegicus [7], < 4 ng/mL. Moreover, in [1], the IC50 worked out at 0.9 nM. In addition, the pKa in series [5] worked out at 8.7. In addition, the Selectivity in series [2] was found to be 6.9.
For the molecule `c1ccc(CNC[C@@H]2CCN(CCc3c[nH]c4ccc(-n5cnnc5)cc34)C2)cc1`, the Absorption with Rattus norvegicus [3], in the series with Rattus norvegicus [4], with Rattus norvegicus [6] and in the series on Rattus norvegicus [7] was < 5 ng/mL in each case. Also, in [8], the Efficacy was 102. In addition, the Selectivity in series [2] stood at 62.
What is called EC50 is the concentration giving half of the maximal effect. For the molecule `CN1[C@@H](Cc2c[nH]c3ccc(-n4cnnc4)cc23)C[C@@H]2CN(Cc3ccc(F)cc3)C[C@@H]21` (racemic), in series [9], the EC50 was 2.9 nM. The molecule also gave an IC50 in series [1] of 0.8 nM. In series [8], this molecule registered an Efficacy of 88. Also, in series [2], the Selectivity amounted to 13.
For the molecule `CN1[C@@H](Cc2c[nH]c3ccc(-n4cnnc4)cc23)C[C@@H]2CN(Cc3ccccc3)C[C@@H]21` (racemic), in series [9], the half-maximal effective concentration (EC50) worked out at 0.5 nM. This molecule also displayed an IC50 in [1] of 0.9 nM. This molecule also registered a pKa in [5] of 8.5. The molecule also yielded an Efficacy in [8] of 96. In [2], the Selectivity amounted to 6.7.
Consider `CN1[C@@H](Cc2c[nH]c3ccc(-n4cnnc4)cc23)C[C@@H]2CN(CCc3cccc(F)c3)C[C@@H]21` (racemic), for which a half-maximal response in [9] (EC50) required 1.9 nM. Further, the IC50 in series [1] is 1.2 nM. The same molecule yielded an Efficacy in [8] of 63. The Selectivity in series [2] is 15.
In series [9], `CN1[C@@H](Cc2c[nH]c3ccc(-n4ccnc4)cc23)C[C@@H]2CN(Cc3ccccc3)C[C@@H]21` (racemic) came in with a 50% effective concentration (EC50) of 1.2 nM. In addition, the Absorption was determined as 105 ng/mL with Rattus norvegicus [3], 558 ng/mL in the series with Rattus norvegicus [4], 47 ng/mL in the series on Rattus norvegicus [6] and 10 ng/mL with Rattus norvegicus [7]. Further, in series [1], the IC50 amounted to 0.7 nM. The same molecule displayed an Efficacy in [8] of 69. Besides, the Selectivity in series [2] was found to be 8.4.
